Test results as given in ChEMBL document CHEMBL1145116, “Imidazo[1,2-b]pyridazines, novel nucleus with potent and broad spectrum activity against human picornaviruses: design, synthesis, and biological evaluation” (J Med Chem, 2003).
≈ marks a conversion by molar mass, not a printed value.

Tests used:
[1] = system: Human rhinovirus sp.; assay: (§1) Antiviral activity was evaluated against rhino virus using PRA assay; type: functional, organism-based, human rhinovirus14
Summary of the method: (§2)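 Rhinovirus 14 was adsorbed for 1 h at room temperature onto confluent H-HeLa monolayers grown in medium 199 with 10% FBS. Cells were overlaid with agarose and growth medium (5% FBS) containing compound in DMSO (final DMSO 0.01%), then held at 37 °C under CO2 until plaques appeared in DMSO controls. Plates were formalin-fixed, crystal-violet stained and plaques counted, with duplicate wells averaged. IC50/IC90 were computed by Reed–Muench.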

[2] = system: rhinovirus B14; assay: (§3) Cytopathic effect was evaluated against rhino virus usingCPE/XTT assay; type: functional, human rhinovirus14
Summary of the method: (§4)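 HeLa cells were seeded at 10 000 per well in medium 199 with 5% FBS and grown overnight at 37 °C. Surviving cells were read with XTT (0.4 mg/mL) plus PMS after 3-4 h at 37 °C. IC50 (CPE inhibition) and TC50 (versus a no-drug, no-virus control) came from the linear portion of the dose–response curves.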

[3] = system: rhinovirus B14; assay: as §1; type: functional, organism-based, human rhinovirus14; conditions: Rhinovirus B; summary of the method: as §2
[4] = system: Human rhinovirus sp.; assay: as §3; type: functional, human rhinovirus14; summary of the method: as §4
[5] = system: Coxsackievirus A21; assay: Broad spectrum antiviral activity was evaluated against coxsackievirus A21 mouse muscle adapted (CA21M); type: functional, organism-based; conditions: Enterovirus C, Muscle tissue
[6] = system: Coxsackievirus B3; assay: Broad spectrum antiviral activity was evaluated against CB3; type: functional, organism-based, and coxsackievirus b3; conditions: Enterovirus B
[7] = system: Coxsackievirus A21; assay: Broad spectrum antiviral activity was evaluated against CA21C; type: functional, organism-based; conditions: Enterovirus C
[8] = system: Poliovirus 1; assay: Broad spectrum antiviral activity was evaluated against PV1; type: functional, organism-based; conditions: Enterovirus C
[9] = system: rhinovirus A2; assay: Broad spectrum antiviral activity was evaluated against HRV-2; type: functional, organism-based, human rhinovirus2; conditions: Rhinovirus A
[10] = system: rhinovirus A16; assay: Broad spectrum antiviral activity was evaluated against HRV-16; type: functional, organism-based; conditions: Rhinovirus A
[11] = system: Human rhinovirus 1A; assay: Broad spectrum antiviral activity was evaluated against HRV-1A; type: functional, organism-based, human rhinovirus1a

SMILES | TC50 [2] | IC50 [3] | other results
CC(C)S(=O)(=O)n1c(N)nc2ccc(/C(=N/O)c3ccccc3)cc21 [ENVIROXIME] |  |  | IC50 [1]: 0.05 µg/mL (≈ 0.139 µM)
CNC(=O)/C=C(\c1ccc(OC)cc1)c1ccc2nc(N)c(-c3ccc(F)cc3)n2n1 | >10 µg/mL | 0.6 µg/mL (≈ 1.44 µM) | 
CNC(=O)/C=C(\c1ccccc1)c1ccc2nc(N)c(-c3ccc(F)cc3)n2n1 | 4.06 µg/mL (≈ 10.5 µM) | 0.11 µg/mL (≈ 0.284 µM) | 
CNC(=O)/C=C(\c1ccc(C)cc1)c1ccc2nc(N)c(-c3ccc(F)cc3)n2n1 | >10 µg/mL | 0.23 µg/mL (≈ 0.573 µM) | 
CNC(=O)/C=C(/c1ccccc1)c1ccc2nc(N)c(-c3ccc(F)cc3)n2n1 |  | > 10 µg/mL | 
Nc1nc2ccc(/C(=N/O)c3ccccc3)nn2c1-c1ccc(F)cc1 |  |  | TC50 [4]: >10 µg/mL; IC50 [1]: 0.05 µg/mL (≈ 0.144 µM)
CCOC(=O)/C=C(\c1ccccc1)c1ccc2nc(N)c(-c3ccc(F)cc3)n2n1 |  | > 10 µg/mL | 
CNC(=O)/C=C(/c1ccc(OC)cc1)c1ccc2nc(N)c(-c3ccc(F)cc3)n2n1 | >10 µg/mL | 4.2 µg/mL (≈ 10.1 µM) | 
Nc1nc2ccc(C(=O)c3ccccc3)nn2c1-c1ccccc1 |  |  | IC50 [1]: 7.19 µg/mL (≈ 22.9 µM)
CNC(=O)/C=C(/c1ccc(C)cc1)c1ccc2nc(N)c(-c3ccc(F)cc3)n2n1 | >10 µg/mL | > 10 µg/mL | 
Nc1nc2ccc(/C(=N/Nc3ccccc3)c3ccccc3)nn2c1-c1ccc(F)cc1 | >10 µg/mL | > 10 µg/mL | 
Nc1nc2ccc(/C(=N/O)c3ccccc3)nn2c1-c1ccccc1 | >10 µg/mL | 0.04 µg/mL (≈ 0.121 µM) | IC50 [5]: 0.02 µg/mL (≈ 0.0607 µM); IC50 [6]: 0.05 µg/mL (≈ 0.152 µM); IC50 [7]: 0.04 µg/mL (≈ 0.121 µM); IC50 [8]: 0.04 µg/mL (≈ 0.121 µM); IC50 [9]: 0.03 µg/mL (≈ 0.0911 µM); IC50 [10]: 0.06 µg/mL (≈ 0.182 µM); IC50 [11]: 0.05 µg/mL (≈ 0.152 µM)
